For assay [1], the system named is KOPN-8. Kind of assay: Induction of apoptosis in human KOPN8 cells assessed as late apoptotic cells at 10 uM after 24 hrs by Annexin V-FITC/propidium iodide staining-based flow cytometry (reference value: 9.5%). The class given is functional. The method, boiled down: (§1)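 KOPN-8 cells were treated for 24 h, with a DMSO vehicle control and a staurosporine positive control. Cells were stained with FITC-Annexin V and propidium iodide and analysed by flow cytometry. Quadrant gating separated viable, early apoptotic, late apoptotic (Q2) and necrotic populations.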
(In flow cytometry, cells or beads pass a laser one at a time.)

The test system of assay [2] is KOPN-8. Kind of assay: Induction of apoptosis in human KOPN8 cells assessed as effect on Mcl-1 level at 10 uM pre-treated with NAC for 1 hr and measured after 3 hrs by Western blot analysis relative to control. The class given is functional. (In general: A western blot detects proteins with antibodies after separation by electrophoresis.)
For assay [3], the system named is KOPN-8. As to the kind of experiment: Induction of apoptosis in human KOPN8 cells assessed as effect on Mcl-1 level at 10 uM after 3 hrs by Western blot analysis relative to control. The class given is functional. The method, boiled down: (§2)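 KOPN-8 cells were treated at 10–100 µM final, with or without N-acetylcysteine co-addition, for 3 h and 24 h. Lysates were analysed by Western blot for PARP cleavage, Mcl-1, phospho-Ser2 RNAPII CTD, c-Myc, total Rb and pRb. Levels are relative to the vehicle control.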

Assay [4] concerns KOPN-8. As to the kind of experiment: Induction of apoptosis in human KOPN8 cells assessed as effect on Mcl-1 level at 10 uM after 24 hrs by Western blot analysis relative to control. The class given is functional. In outline: as §2
Assay [5] deals with KOPN-8. Kind of assay: Induction of apoptosis in human KOPN8 cells assessed as effect on Mcl-1 level at 100 uM after 24 hrs by Western blot analysis relative to control. It counts as functional. In outline: as §2
For assay [6], the species on record is Homo sapiens. Kind of assay: Inhibition of RNA polymerase 2 C-terminal domain phosphorylation at Ser2 residue in human KOPN8 cells at 10 uM pre-treated with NAC for 1 hr and measured after 24 hrs by Western blot analysis relative to control. The class given is cell-based. The method, boiled down:
(§3)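 KOPN-8 cells were exposed to compound for 3 h and 24 h, with or without N-acetylcysteine added to a parallel set as antioxidant. Lysates were analysed by Western blot for cleaved PARP, Mcl-1, Ser-2-phosphorylated RNAPII CTD, cMyc, total Rb and pRb. Signals were compared against controls for dose-dependent change.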

The species entered for assay [7] is Homo sapiens. Kind of assay: Inhibition of RNA polymerase 2 C-terminal domain phosphorylation at Ser2 residue in human KOPN8 cells at 30 uM pre-treated with NAC for 1 hr and measured after 24 hrs by Western blot analysis relative to control. The class given is cell-based. In outline: as §3
For assay [8], the species on record is Homo sapiens. As to the kind of experiment: Inhibition of RNA polymerase 2 C-terminal domain phosphorylation at Ser2 residue in human KOPN8 cells at 100 uM pre-treated with NAC for 1 hr and measured after 24 hrs by Western blot analysis relative to control. It counts as cell-based. The method, boiled down:
as §3

Assay [9] has as its system KOPN-8. As to the kind of experiment: Effect on c-Myc expression in human KOPN8 cells at 100 uM after 24 hrs by Western blot analysis relative to control. The class given is functional. The method, boiled down:
as §2

Assay [10] concerns the target T1, Retinoblastoma-associated protein (Homo sapiens) (UniProt P06400).
T1 sequence (whole entry): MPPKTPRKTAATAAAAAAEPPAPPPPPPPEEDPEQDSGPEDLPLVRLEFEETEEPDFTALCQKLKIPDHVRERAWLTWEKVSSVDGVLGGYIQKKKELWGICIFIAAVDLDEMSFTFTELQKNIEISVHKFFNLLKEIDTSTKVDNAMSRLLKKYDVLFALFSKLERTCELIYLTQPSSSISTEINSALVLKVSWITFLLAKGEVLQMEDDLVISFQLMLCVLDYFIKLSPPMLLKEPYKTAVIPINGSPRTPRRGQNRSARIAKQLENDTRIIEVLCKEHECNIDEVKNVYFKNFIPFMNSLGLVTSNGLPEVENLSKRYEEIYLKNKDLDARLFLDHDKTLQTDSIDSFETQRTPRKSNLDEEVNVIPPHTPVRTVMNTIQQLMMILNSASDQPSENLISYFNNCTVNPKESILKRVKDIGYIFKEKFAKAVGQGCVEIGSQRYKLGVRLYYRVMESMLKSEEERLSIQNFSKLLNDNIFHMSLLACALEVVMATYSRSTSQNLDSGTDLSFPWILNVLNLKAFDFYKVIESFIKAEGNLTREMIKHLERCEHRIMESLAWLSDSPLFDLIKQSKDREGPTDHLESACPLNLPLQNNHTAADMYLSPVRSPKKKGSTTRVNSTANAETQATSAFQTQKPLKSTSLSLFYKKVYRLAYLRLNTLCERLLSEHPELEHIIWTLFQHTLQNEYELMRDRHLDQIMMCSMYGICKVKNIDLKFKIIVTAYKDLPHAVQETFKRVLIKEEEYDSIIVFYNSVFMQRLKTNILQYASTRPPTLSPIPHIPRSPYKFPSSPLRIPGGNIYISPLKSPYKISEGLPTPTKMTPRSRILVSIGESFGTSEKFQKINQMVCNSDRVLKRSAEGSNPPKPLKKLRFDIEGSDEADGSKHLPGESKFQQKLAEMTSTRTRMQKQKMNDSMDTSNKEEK
Kind of assay: Inhibition of Rb phosphorylation in human KOPN8 cells assessed as ratio of phosphorylated Rb to total Rb levels at 100 uM pre-treated with NAC for 1 hr and measured after 3 hrs by Western blot analysis relative to control. It counts as cell-based. The method, boiled down: (§4)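 KOPN-8 pre-B ALL cells were treated for 3 h and 24 h, with or without N-acetyl cysteine added to a parallel set of cells as an antioxidant/ROS quencher. Lysates were analysed by Western blot for phosphorylated Rb and total Rb. The same blots also probed PARP cleavage, Mcl-1, Ser-2-phosphorylated RNAPII CTD and cMyc.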

Assay [11] concerns the target T1, Retinoblastoma-associated protein (Homo sapiens). Kind of assay: Inhibition of Rb phosphorylation in human KOPN8 cells assessed as ratio of phosphorylated Rb to total Rb levels at 10 uM pre-treated with NAC for 1 hr and measured after 24 hrs by Western blot analysis relative to control. It counts as cell-based. The method, boiled down:
as §4

The subject of assay [12] is KOPN-8. Kind of assay: Induction of apoptosis in human KOPN8 cells assessed as necrotic cells at 5 uM after 24 hrs by Annexin V-FITC/propidium iodide staining-based flow cytometry (reference value: 0.2%). The class given is functional. In outline: as §1
In assay [13] the test system is SUP-B15. Kind of assay: Induction of apoptosis in human SUP-B15 cells assessed as early apoptotic cells at 5 uM after 24 hrs by Annexin V-FITC/propidium iodide staining-based flow cytometry (reference value: 0.1%). The class given is functional.
Assay [14] concerns KOPN-8. As to the kind of experiment: Cell cycle arrest in human KOPN8 cells assessed as accumulation at G0/G1 phase at 5 uM after 24 hrs by propidium iodide staining-based flow cytometry (reference value: 24.77%). It counts as functional. The method, boiled down:
(§5)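 KOPN-8 cells treated 24 h alongside a DMSO vehicle and a staurosporine (2.0 µM) positive control. Apoptosis was scored by FITC Annexin V / propidium iodide flow cytometry with quadrant gating (early, late apoptotic). DNA content was measured by PI staining to give the percentage of cells in G0/G1, S and G2/M. Groups were compared by t-test; error bars are SD.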

Assay [15] deals with KOPN-8. As to the kind of experiment: Cell cycle arrest in human KOPN8 cells assessed as accumulation at S phase at 5 uM after 24 hrs by propidium iodide staining-based flow cytometry (reference value: 66.56%). It counts as functional. The method, boiled down:
as §5

Assay [16] has as its system KOPN-8. As to the kind of experiment: Induction of apoptosis in human KOPN8 cells assessed as upregulation of cleaved PARP level at 0.5 uM pre-treated with NAC for 1 hr and measured after 3 hrs by Western blot analysis. It counts as functional, cell-based. The method, boiled down: as §3
The species named for assay [17] is Homo sapiens. As to the kind of experiment: Inhibition of RNA polymerase 2 C-terminal domain phosphorylation at Ser2 residue in human KOPN8 cells at 0.5 uM after 3 hrs by Western blot analysis relative to control. It counts as cell-based. In outline: as §3

Calls of active or inactive are those of the source. The calls are words filed in the database; no cut-off is given here.

For the compound `COc1ccc(-c2c(I)c(=O)c3c(OC)cc(OC)cc3n2S(=O)(=O)c2ccc(OC)cc2)cc1`, the Activity in assay [1] is listed as 69.2%. In addition, the “fold change (FC)” value in assay [2] was 0.8; in [3], 0.8; in assay [4], 1.1; in assay [5] it was 0.1; in assay [6], 1.5; in assay [7], 0.7. Also, the fold change (FC) in assay [8] is 0.1; in assay [9], 0.1; in assay [10], 1.1; in [11], 1.

`CN(C)C(=O)c1cc2cnc(Nc3ccc(N4CCNCC4)cn3)nc2n1C1CCCC1` [RIBOCICLIB]: the Activity in assay [12] is 0.3%; in assay [13], 0.3%; in [14] it was 45.66%; in assay [15] it was 25.55%. Further, the result in assay [16] was inactive. Further, the fold change (FC) in [17] was 0.8.

Values taken from ChEMBL document CHEMBL4196009, “Novel vitexin-inspired scaffold against leukemia” (Eur J Med Chem, 2018).
